Reference: paper PMC6955414 (British Journal of Clinical Pharmacology, 2019)
Where two headings read alike, the source gives them in different places.

What was measured:
[1] = format: in vivo, human; conditions: for AUC0–inf, geometric mean / Cmax, geometric mean / AUC_% Extrap / CL/F / Cmax / T1/2 / Tmax / Vz/F / median Tmax: single 200 μg s.c.; for AUC_% Extrap / CL/F / Cmax / T1/2 / Tmax / Vz/F: mean ± SD
Method in brief: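 Open-label phase I study in renally impaired and matched normal-function adults (CLcr ≥90 mL/min), with or without T2DM. A single abdominal s.c. injection was given at 08:00, followed by a standard breakfast. […] Parameters came from noncompartmental analysis; log-transformed AUC0–inf ratios to the normal group were given with 90% CI.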

[2] = Safety evaluation; format: in vivo, human
Method in brief: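 Single abdominal s.c. 200 μg dose given fasting on day 1. Monitoring covered adverse events, vital signs, physical examination, fasting venous glucose, blood and urine routine, blood biochemistry and 12-lead ECG. Assessments were at 24, 144, 312 and 720 h post-dose. The safety set comprised all dosed subjects with post-dose safety data.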

[3] = cited from earlier work
[4] = Mild impairment (n=8), single 200 μg s.c.
[5] = Moderate impairment (n=8), single 200 μg s.c.
[6] = Normal renal function (n=10), single 200 μg s.c.
[7] = all groups (26 subjects), single 200 μg s.c.

## Polyethylene glycol loxenatide [PEX168]
[1]; Mild impairment (n=8)
  AUC0–inf, geometric mean: 16 500 h^*ng/mL
  Cmax, geometric mean: 48.5 ng/mL
[1]; Mild renal impairment, n=8
  AUC_% Extrap: 3.49 ± 1.32%
  CL/F: 0.0136 ± 0.00657 L/h
  Cmax: 54.1 ± 29.7 ng/mL
  T1/2: 117 ± 16.5 h
  Tmax: 123 ± 15.4 h
  Vz/F: 2.28 ± 1.09 L
[1]; Moderate impairment (n = 7)
  AUC0–inf, geometric mean: 29 200 h^*ng/mL
  Cmax, geometric mean: 73.1 ng/mL
[1]; Moderate renal impairment, n=7
  AUC_% Extrap: 6.92 ± 1.75%
  CL/F: 0.00711 ± 0.0022 L/h
  Cmax: 78.1 ± 35.9 ng/mL
  T1/2: 163 ± 14.7 h
  Tmax: 144 ± 33.9 h
  Vz/F: 1.69 ± 0.61 L
[1]; Normal (n = 8)
  AUC0–inf, geometric mean: 14 600 h^*ng/mL
  Cmax, geometric mean: 56.6 ng/mL
[1]; Normal renal function, n=8
  CL/F: 0.0140 ± 0.00298 L/h
  Tmax: 114 ± 45.8 h
  Vz/F: 2.44 ± 0.56 L
[1]; mild impairment group
  median Tmax: 120 h
[1]; mild impairment relative to normal renal function, 90%CI 61.5–119
  Cmax, geometric mean ratio normal vs mild: 85.6%
[1]; mild impairment relative to normal renal function, 90%CI 82.1–156
  AUC0–inf, geometric mean ratio normal vs mild: 113%
[1]; mild renal impairment
  AUC0–inf increase compared to the normal group: 13.1%
  Cmax reduction compared to the normal group: 14.3%
[1]; moderate impairment group
  median Tmax: 144 h
[1]; moderate impairment relative to normal renal function, 90%CI 91.7–182
  Cmax, geometric mean ratio normal vs moderate: 129%
[1]; moderate impairment relative to normal renal function, 90%CI 144–280
  AUC0–inf, geometric mean ratio normal vs moderate: 201%
[1]; moderate renal impairment
  AUC0–inf increase compared to the normal group: 100.7%
  Cmax increase compared to the normal group: 29.1%
[1]; normal group
  median Tmax: 96 h
[2]; [4]
  Treatment-emergent AE: Abdominal discomforts, %: 0%
  Treatment-emergent AE: Acute kidney injury, %: 0%
  Treatment-emergent AE: Anaemia, %: 0%
  Treatment-emergent AE: Bloating, %: 25%
  Treatment-emergent AE: Hiccup, %: 12.5%
  Treatment-emergent AE: Increased white blood cell count, %: 0%
  Treatment-emergent AE: Nausea, %: 50%
  Treatment-emergent AE: Oropharyngeal discomfort, %: 12.5%
  Treatment-emergent AE: Overall AEs, %: 87.5%
  Treatment-emergent AE: Retching, %: 0%
  Treatment-emergent AE: Vomiting, %: 50%
[2]; [5]
  Treatment-emergent AE: Abdominal discomforts, %: 0%
  Treatment-emergent AE: Acute kidney injury, %: 12.5%
  Treatment-emergent AE: Anaemia, %: 12.5%
  Treatment-emergent AE: Bloating, %: 0%
  Treatment-emergent AE: Hiccup, %: 12.5%
  Treatment-emergent AE: Increased white blood cell count, %: 12.5%
  Treatment-emergent AE: Nausea, %: 62.5%
  Treatment-emergent AE: Oropharyngeal discomfort, %: 0%
  Treatment-emergent AE: Overall AEs, %: 87.5%
  Treatment-emergent AE: Retching, %: 12.5%
  Treatment-emergent AE: Vomiting, %: 50%
[2]; [6]
  Treatment-emergent AE: Abdominal discomforts, %: 10%
  Treatment-emergent AE: Acute kidney injury, %: 0%
  Treatment-emergent AE: Anaemia, %: 0%
  Treatment-emergent AE: Bloating, %: 50%
  Treatment-emergent AE: Hiccup, %: 0%
  Treatment-emergent AE: Increased white blood cell count, %: 0%
  Treatment-emergent AE: Nausea, %: 20%
  Treatment-emergent AE: Oropharyngeal discomfort, %: 0%
  Treatment-emergent AE: Overall AEs, %: 70%
  Treatment-emergent AE: Retching, %: 0%
  Treatment-emergent AE: Vomiting, %: 0%
[2]; [7]
  AE: gastrointestinal disorders, subjects: 80.8%
  AE: laboratory tests, subjects: 42.3%
  AE: metabolism and nutrition disorders, subjects: 42.3%
[2]; all groups, single 200 μg s.c., including nausea, vomiting and bloating
  Treatment-emergent AE: gastrointestinal disorders, subjects: 80.8%
[2]; single dose of 200 μg, patients with mild-to-moderate renal impairment
  Tolerability: well tolerated

## exenatide
[3]
  in vivo half-life: 2 to 3 h
